Test results as given in ChEMBL document CHEMBL1148460, “Interaction of cycloSal-pronucleotides with cholinesterases from different origins. A structure-activity relationship” (J Med Chem, 2004).
pEC50, pIC50: −log10 of the molar value.

Key:
CCRF-CEM = assay: Anti-HIV-1 activity tested in human lymphocytic CEM cells; format: functional, cell-based
Cholinesterase [1] = biological target: Cholinesterase (Homo sapiens, UniProt P06276); assay: Inhibitory activity towards human butyrylcholinesterase
Outline: (§1)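 Modified Rappaport assay following acetylcholine chloride hydrolysis to acetic acid, with m-nitrophenol indicator in phosphate buffer at pH 7.8 and NaCl. The compound is added in DMSO, and the reaction is started with serum (human, mouse or calf). A420 is read at 25 °C at 0 and 5 min. Final inhibitor is 0.1, 0.5, 1, 5, 10, 30 and 50 µM. IC50 is interpolated from ΔE plots in the pseudolinear region.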

Acetylcholinesterase [2] = biological target: Acetylcholinesterase (Electrophorus electricus, UniProt O42275); assay: Inhibitory activity towards Electrophorus electricus acetylcholinesterase
L1210 = assay: Antitumor activity tested in L1210 cells; format: functional, cell-based; settings: Mus musculus
Cholinesterase [3] = biological target: Cholinesterase (Mus musculus, UniProt Q03311); assay: Inhibitory activity towards mouse butyrylcholinesterase; outline: as §1
Acetylcholinesterase [4] = biological target: T1, Acetylcholinesterase (Bos taurus, UniProt P23795); assay: Inhibitory activity towards beef erythrocytes acetylcholinesterase
T1 sequence (P23795 whole entry): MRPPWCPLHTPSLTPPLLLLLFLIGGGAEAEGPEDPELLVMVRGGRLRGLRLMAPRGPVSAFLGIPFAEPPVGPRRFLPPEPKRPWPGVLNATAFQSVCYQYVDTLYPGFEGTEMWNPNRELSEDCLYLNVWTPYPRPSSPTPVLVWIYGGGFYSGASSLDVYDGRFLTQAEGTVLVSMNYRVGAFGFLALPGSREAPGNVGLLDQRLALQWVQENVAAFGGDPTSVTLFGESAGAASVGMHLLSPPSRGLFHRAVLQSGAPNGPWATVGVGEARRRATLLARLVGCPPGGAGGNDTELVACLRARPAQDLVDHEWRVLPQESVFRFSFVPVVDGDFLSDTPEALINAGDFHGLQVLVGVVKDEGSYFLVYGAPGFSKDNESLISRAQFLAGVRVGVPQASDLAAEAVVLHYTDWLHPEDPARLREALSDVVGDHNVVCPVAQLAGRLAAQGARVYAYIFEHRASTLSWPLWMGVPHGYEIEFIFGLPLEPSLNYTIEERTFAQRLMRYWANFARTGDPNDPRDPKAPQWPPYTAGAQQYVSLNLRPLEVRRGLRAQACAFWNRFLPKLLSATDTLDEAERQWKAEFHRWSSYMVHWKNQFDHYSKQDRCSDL

Acetylcholinesterase [5] = biological target: T1, Acetylcholinesterase; assay: Inhibitory activity towards calf serum acetylcholinesterase; outline: as §1

Acetylcholinesterase (Electrophorus electricus, UniProt O42275), sequence (O42275 whole entry): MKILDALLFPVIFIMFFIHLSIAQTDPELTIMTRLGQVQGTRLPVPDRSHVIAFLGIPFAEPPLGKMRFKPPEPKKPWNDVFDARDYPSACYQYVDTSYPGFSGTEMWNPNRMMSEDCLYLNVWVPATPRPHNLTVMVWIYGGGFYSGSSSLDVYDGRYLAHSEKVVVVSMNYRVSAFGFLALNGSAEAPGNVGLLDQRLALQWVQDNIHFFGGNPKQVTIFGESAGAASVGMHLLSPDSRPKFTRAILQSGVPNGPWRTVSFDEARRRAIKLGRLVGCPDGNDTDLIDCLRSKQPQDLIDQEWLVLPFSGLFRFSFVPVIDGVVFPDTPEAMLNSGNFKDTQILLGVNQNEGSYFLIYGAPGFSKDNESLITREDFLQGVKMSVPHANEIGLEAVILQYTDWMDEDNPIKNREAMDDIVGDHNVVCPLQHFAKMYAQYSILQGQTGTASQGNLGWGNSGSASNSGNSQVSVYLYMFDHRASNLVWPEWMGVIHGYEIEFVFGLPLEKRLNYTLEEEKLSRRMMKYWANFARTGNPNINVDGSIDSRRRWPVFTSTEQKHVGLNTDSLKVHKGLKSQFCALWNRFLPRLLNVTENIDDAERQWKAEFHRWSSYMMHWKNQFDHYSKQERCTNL
Cholinesterase (Homo sapiens, UniProt P06276), sequence (P06276 whole entry): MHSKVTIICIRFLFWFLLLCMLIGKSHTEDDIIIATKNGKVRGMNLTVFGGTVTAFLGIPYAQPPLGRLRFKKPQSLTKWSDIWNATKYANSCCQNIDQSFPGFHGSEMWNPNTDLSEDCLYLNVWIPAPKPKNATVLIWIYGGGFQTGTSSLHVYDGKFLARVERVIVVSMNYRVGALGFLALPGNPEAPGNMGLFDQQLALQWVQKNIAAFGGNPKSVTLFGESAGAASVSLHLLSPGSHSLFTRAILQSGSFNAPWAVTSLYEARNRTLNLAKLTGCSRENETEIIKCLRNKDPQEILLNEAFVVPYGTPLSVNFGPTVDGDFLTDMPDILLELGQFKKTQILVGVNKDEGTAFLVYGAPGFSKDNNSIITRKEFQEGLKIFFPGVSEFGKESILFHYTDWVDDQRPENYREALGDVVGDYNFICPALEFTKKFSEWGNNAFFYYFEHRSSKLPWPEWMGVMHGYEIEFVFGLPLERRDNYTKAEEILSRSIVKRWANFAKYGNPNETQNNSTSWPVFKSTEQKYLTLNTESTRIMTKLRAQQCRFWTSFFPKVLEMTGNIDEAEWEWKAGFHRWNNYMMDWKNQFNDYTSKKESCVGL
Cholinesterase (Mus musculus, UniProt Q03311), sequence (Q03311 whole entry): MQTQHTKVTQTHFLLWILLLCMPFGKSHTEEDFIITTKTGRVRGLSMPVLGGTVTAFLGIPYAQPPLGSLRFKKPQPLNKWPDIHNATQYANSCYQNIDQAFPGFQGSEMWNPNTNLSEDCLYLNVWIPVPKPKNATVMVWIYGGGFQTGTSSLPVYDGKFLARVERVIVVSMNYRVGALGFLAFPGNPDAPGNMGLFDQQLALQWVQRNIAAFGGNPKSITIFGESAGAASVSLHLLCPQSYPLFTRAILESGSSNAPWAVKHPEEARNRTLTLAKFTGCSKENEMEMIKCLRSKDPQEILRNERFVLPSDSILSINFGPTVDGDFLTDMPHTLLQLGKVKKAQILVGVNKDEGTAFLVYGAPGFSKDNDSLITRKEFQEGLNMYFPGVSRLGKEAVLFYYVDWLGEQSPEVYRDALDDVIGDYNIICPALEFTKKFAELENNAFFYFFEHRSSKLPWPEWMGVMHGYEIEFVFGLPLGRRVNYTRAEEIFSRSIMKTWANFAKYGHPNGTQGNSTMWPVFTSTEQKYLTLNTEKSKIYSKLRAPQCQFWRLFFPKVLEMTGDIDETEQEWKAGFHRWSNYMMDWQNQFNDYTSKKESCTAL

| SMILES | pEC50 (CCRF-CEM) | pIC50 (Cholinesterase [1]) | pIC50 (Acetylcholinesterase [2]) | pEC50 (L1210) | pIC50 (Cholinesterase [3]) | pIC50 (Acetylcholinesterase [4]) | pIC50 (Acetylcholinesterase [5]) |
| --- | --- | --- | --- | --- | --- | --- | --- |
| Cc1cn(C2C=CC(COP3(=O)OCc4ccc5ccccc5c4O3)O2)c(=O)[nH]c1=O (centres undefined) | 6.85 | 6.60 | < 4.30 | – | – | – | – |
| Cc1cn(C2C=CC(COP3(=O)OCc4cccc(CCC(=O)O)c4O3)O2)c(=O)[nH]c1=O (centres undefined) | 6.72 | < 4.30 | < 4.30 | – | – | – | – |
| CCOC(=O)CC1OP(=O)(OCC2C=CC(n3cc(C)c(=O)[nH]c3=O)O2)Oc2cccc(Cl)c21 (centres undefined) | 6.85 | < 4.30 | < 4.30 | – | – | – | – |
| Cc1cn(C2C=CC(COP3(=O)OCc4cc(C(C)(C)C)ccc4O3)O2)c(=O)[nH]c1=O (centres undefined) | 6.85 | 5.25 | < 4.30 | – | – | – | – |
| Cc1cccc2c1OP(=O)(OC[C@@H]1C[C@@H](F)[C@H](n3cnc4c(N)ncnc43)O1)OC2 (some centres undefined) | – | 5.96 | < 4.30 | – | – | – | – |
| Cc1cccc2c1OP(=O)(OCC1CCC(n3cc(C)c(=O)[nH]c3=O)O1)OC2 (centres undefined) | 5.37 | 6.00 | < 4.30 | – | – | – | – |
| Cc1cn(C2C=CC(COP3(=O)OCc4cccc(CCC(=O)OCc5ccccc5)c4O3)O2)c(=O)[nH]c1=O (centres undefined) | 6.82 | 5.55 | < 4.30 | – | – | – | – |
| CCC(C)c1cccc2c1OP(=O)(OCC1C=CC(n3cc(C)c(=O)[nH]c3=O)O1)OC2 (centres undefined) | 7.10 | 5.70 | < 4.30 | – | – | – | – |
| Cc1cn(C2C=CC(COP3(=O)Oc4ccccc4C(C(Cl)(Cl)Cl)O3)O2)c(=O)[nH]c1=O (centres undefined) | 6.72 | 4.57 | < 4.30 | – | – | – | – |
| Cc1cn(C2C=CC(COP3(=O)OCc4cc(CCC(=O)OC(C)(C)C)ccc4O3)O2)c(=O)[nH]c1=O (centres undefined) | 6.74 | 5.36 | < 4.30 | – | – | – | – |
| Cc1cn(C2C=CC(COP3(=O)Oc4cccc(Cl)c4C(C)O3)O2)c(=O)[nH]c1=O (centres undefined) | 6.72 | 5.74 | < 4.30 | – | – | – | – |
| Cc1cccc2c1OP(=O)(OCC1CC(O)C(n3cnc4c(N)ncnc43)O1)OC2 (centres undefined) | – | 4.55 | < 4.30 | – | – | – | – |
| COc1ccc2c(c1)CO[P@@](=O)(OC[C@@H]1C=CC(n3cc(C)c(=O)[nH]c3=O)O1)O2 (single isomer, unassigned) | 6.30 | 5.74 | < 4.30 | – | – | – | – |
| Cc1cn(C2C=CC(COP3(=O)Oc4ccccc4C(C(Cl)Cl)O3)O2)c(=O)[nH]c1=O (centres undefined) | 6.80 | 4.59 | < 4.30 | – | – | – | – |
| Cc1cc(C)c2c(c1)COP(=O)(OCC1C=CC(n3cc(C)c(=O)[nH]c3=O)O1)O2 (centres undefined) | – | 4.34 | < 4.30 | – | – | – | – |
| Cc1cccc2c1O[P@@](=O)(OC[C@H]1O[C@@H](n3cc(F)c(=O)[nH]c3=O)C[C@@H]1O)OC2 | – | – | < 4.30 | 7.40 | – | – | – |
| Cc1ccc2c(c1)COP(=O)(OC[C@@H]1C=C[C@H](n3cc(C)c(=O)[nH]c3=O)O1)O2 (some centres undefined) | – | 5.34 | < 4.30 | – | – | – | – |
| Cc1cn([C@H]2C=C[C@@H](CO[P@@]3(=O)OCc4cccc(C(C)(C)C)c4O3)O2)c(=O)[nH]c1=O | 6.89 | < 4.30 | < 4.30 | – | – | – | – |
| Cc1cn(C2C=CC(COP3(=O)OCc4cc(-c5ccccc5)ccc4O3)O2)c(=O)[nH]c1=O (centres undefined) | 6.40 | 5.36 | < 4.30 | – | – | – | – |
| Cc1cn(C2C=CC(COP3(=O)OCc4c(ccc5ccccc45)O3)O2)c(=O)[nH]c1=O (centres undefined) | 7.05 | 5.41 | < 4.30 | – | – | – | – |
| Cc1cccc2c1OP(=O)(OC[C@@H]1C=C[C@H](n3cc(C)c(=O)[nH]c3=O)O1)OC2 (some centres undefined) | – | 5.92 | < 4.30 | – | – | – | – |
| Cc1cn([C@H]2C=C[C@@H](COP3(=O)OCc4cccc(C(C)(C)C)c4O3)O2)c(=O)[nH]c1=O (some centres undefined) | 6.74 | 5.38 | < 4.30 | – | – | – | – |
| COC(=O)CCc1ccc2c(c1)COP(=O)(OCC1C=CC(n3cc(C)c(=O)[nH]c3=O)O1)O2 (centres undefined) | 6.62 | 5.06 | < 4.30 | – | – | – | – |
| Cc1cn(C2C=C[C@@H](CO[P@]3(=O)OCc4cccc(C(C)(C)C)c4O3)O2)c(=O)[nH]c1=O (single isomer, unassigned) | 6.22 | 5.59 | < 4.30 | – | – | – | – |
| Cc1cccc2c1OP(=O)(OC[C@H]1O[C@@H](n3cc(C)c(=O)[nH]c3=O)C[C@@H]1O)OC2 (some centres undefined) | – | 4.44 | < 4.30 | – | – | – | – |

| SMILES | pEC50 (CCRF-CEM) | pIC50 (Cholinesterase [1]) | pIC50 (Acetylcholinesterase [2]) | pEC50 (L1210) | pIC50 (Cholinesterase [3]) | pIC50 (Acetylcholinesterase [4]) | pIC50 (Acetylcholinesterase [5]) |
| --- | --- | --- | --- | --- | --- | --- | --- |
| Cc1cccc2c1OP(=O)(OC[C@H]1C=CC(n3cnc4c(NC5CC5)nc(N)nc43)C1)OC2 (single isomer, unassigned) | 6.15 | 5.89 | < 4.30 | – | – | – | – |
| Cc1cccc2c1OP(=O)(OCC1C=CC(n3cnc4c(O)nc(N)nc43)C1)OC2 (centres undefined) | 6.33 | 5.60 | < 4.30 | – | – | – | – |
| CCC(C)c1ccc2c(c1)COP(=O)(OCC1C=CC(n3cc(C)c(=O)[nH]c3=O)O1)O2 (centres undefined) | 5.72 | 5.48 | < 4.30 | – | – | – | – |
| O=C1NC(=O)N([C@H]2C[C@H](O)[C@@H](COP3(=O)OCc4cccc(-c5ccccc5)c4O3)O2)C[C@H]1/C=C/Br (some centres undefined) | – | < 4.30 | < 4.30 | – | – | – | – |
| Cc1cccc2c1OP(=O)(OCC1C=CC(n3cnc4c(N)ncnc43)O1)OC2 (centres undefined) | 7.19 | 5.92 | < 4.30 | – | 4.98 | < 4.30 | < 4.30 |
| Cc1cccc2c1O[P@@](=O)(OC[C@@H]1C=C[C@H](n3cc(C)c(=O)[nH]c3=O)O1)OC2 | 7.10 | < 4.30 | < 4.30 | – | < 4.30 | < 4.30 | < 4.30 |
| O=C1NC(=O)N([C@H]2C[C@H](O)[C@@H](CO[P@]3(=O)OCc4cccc(-c5ccccc5)c4O3)O2)CC1/C=C/Br (some centres undefined) | – | 5.43 | < 4.30 | – | – | – | – |
| Cc1cccc2c1OP(=O)(OC[C@H]1O[C@@H](N3C=NC4C(=O)N=C(N)N=C43)C[C@@H]1O)OC2 (some centres undefined) | – | < 4.30 | < 4.30 | – | – | – | – |
| COc1ccc2c(c1)CO[P@](=O)(OC[C@@H]1C=C[C@H](n3cc(C)c(=O)[nH]c3=O)O1)O2 | 7.37 | < 4.30 | < 4.30 | – | – | – | – |
| Cc1cn(C2C=CC(COP3(=O)OCc4cccc(-c5ccccc5)c4O3)O2)c(=O)[nH]c1=O (centres undefined) | 6.89 | 6.46 | < 4.30 | – | – | – | – |
| Cc1cn(C2C=CC(COP3(=O)OCc4cc(CCC(=O)OCc5ccccc5)ccc4O3)O2)c(=O)[nH]c1=O (centres undefined) | 7.10 | 4.66 | < 4.30 | – | – | – | – |
| Cc1cccc2c1OP(=O)(OC[C@@H]1C[C@H](F)[C@H](n3cnc4c(N)ncnc43)O1)OC2 (some centres undefined) | – | 5.30 | < 4.30 | – | < 4.30 | < 4.30 | < 4.30 |
| COC(=O)CCc1cccc2c1OP(=O)(OCC1C=CC(n3cc(C)c(=O)[nH]c3=O)O1)OC2 (centres undefined) | 6.80 | 5.57 | < 4.30 | – | – | – | – |
| Cc1cccc2c1OP(=O)(OCC1CCC(n3cnc4c(N)ncnc43)O1)OC2 (centres undefined) | 7.33 | 6.04 | < 4.30 | – | 5.63 | < 4.30 | < 4.30 |
| Cc1cccc2c1OP(=O)(OCC1OC(n3cc(C)c(=O)[nH]c3=O)CC1=O)OC2 (centres undefined) | – | < 4.30 | < 4.30 | – | – | – | – |
| Cc1cn(C2C=CC(COP3(=O)OCc4cc(C(C)(C)C)cc(C(C)(C)C)c4O3)O2)c(=O)[nH]c1=O (centres undefined) | 5.96 | < 4.30 | < 4.30 | – | – | – | – |
| Cc1cccc2c1O[P@](=O)(OC[C@@H]1C=CC(n3cc(C)c(=O)[nH]c3=O)O1)OC2 (single isomer, unassigned) | 6.38 | 6.62 | < 4.30 | – | ≤ 5.30 | < 4.30 | < 4.30 |
| CCCCC1OP(=O)(OCC2C=CC(n3cc(C)c(=O)[nH]c3=O)O2)Oc2cccc(Cl)c21 (centres undefined) | 6.72 | 4.89 | < 4.30 | – | – | – | – |
| Cc1cn([C@H]2C=C[C@@H](COP3(=O)OCc4ccccc4O3)O2)c(=O)[nH]c1=O (some centres undefined) | – | 6.11 | < 4.30 | – | – | – | – |
| Cc1cccc2c1O[P@@](=O)(OC[C@H](CO)OCn1cnc3c(O)nc(N)nc31)OC2 | – | 4.64 | < 4.30 | – | – | – | – |
| Cc1cccc2c1OP(=O)(OCC1OC(n3cc(C)c(=O)[nH]c3=O)CC1N=[N+]=[N-])OC2 (centres undefined) | 8.22 | 4.40 | < 4.30 | – | < 4.30 | < 4.30 | < 4.30 |
| Cc1cn(C2C=CC(COP3(=O)Oc4ccccc4C(CCl)O3)O2)c(=O)[nH]c1=O (centres undefined) | 6.72 | 5.41 | < 4.30 | – | – | – | – |
| Cc1cn(C2C=CC(COP3(=O)OCc4cc5ccccc5cc4O3)O2)c(=O)[nH]c1=O (centres undefined) | 6.39 | 6.39 | < 4.30 | – | – | – | – |
| Cc1cn(C2C=CC(COP3(=O)OCc4c(Cl)cccc4O3)O2)c(=O)[nH]c1=O (centres undefined) | 7.05 | 6.24 | < 4.30 | – | – | – | – |
| Cc1cn(C2C=CC(COP3(=O)OCc4cc(CCC(=O)O)ccc4O3)O2)c(=O)[nH]c1=O (centres undefined) | 6.85 | < 4.30 | < 4.30 | – | – | – | – |
